What all share (format): functional, cell-based
The subject of assay [1] is CH1. The experiment in a line: In vitro inhibition of human ovarian cell line, resistant to cisplatin (CH1cisR). The method in brief:
(§1)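 Single viable cells seeded at 4000-5000/well in DMEM with 10% fetal calf serum and left to attach overnight. Compounds dissolved in water and added at once, 10 concentrations per drug, 4 wells per concentration, 96 h exposure. Cell number in treated versus control wells read by sulforhodamine B staining; IC50 is the concentration cutting absorbance by 50% relative to controls.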

In assay [2] the test system is A2780. The experiment in a line: In vitro inhibition of human ovarian cell line A2780. In outline: as §1
Assay [3] concerns CH1. The experiment in a line: In vitro inhibition of human ovarian cell line (CH1). The method in brief:
as §1

For assay [4], the system named is CH1. The assay is described as follows: In vitro inhibition of human ovarian cell line, resistant to doxorubicin (CH1doxR). The method in brief: as §1
Assay [5] relates to A2780. The experiment in a line: In vitro inhibition of human ovarian cell line, resistant to cisplatin (A2780cisR). The method in brief: as §1
Assay [6] has as its system SK-OV-3. The experiment in a line: In vitro inhibition of human ovarian cell line SKOV-3. The method in brief: as §1
Assay [7] concerns CH1. The experiment in a line: Resistance factor, (IC50 of CH1 doxR / IC50 of CH1). As to conditions: Homo sapiens.
The subject of assay [8] is CH1. The assay is described as follows: Resistance factor, (IC50 of CH1 cisR / IC50 of CH1). As to conditions: Homo sapiens; CH1cisR.
In assay [9] the test system is A2780. The experiment in a line: Resistance factor, (IC50 of A2780 cisR cisR / IC50 of A2780). Conditions: Homo sapiens.

Where “and” joins values, the source holds several entries; their conditions need not be identical. Equal values may be shown once. Some results are limits rather than exact numbers.

One may read the IC50 as the concentration that gives 50% inhibition. A lower IC50 goes with inhibition by little substance. In the case of “4'-chloro-2,2':6,2''-Terpyridineplatinum (II) complex [listing 1 of 4 here]”, the IC50 in assay [1] stood at 1.8 µM; in assay [2] it was 2.4 µM; in assay [3], 1.4 µM; in assay [4] it was 0.46 µM; in assay [5], 1.4 µM; in assay [6], 5.1 µM.
As to “4'-chloro-2,2':6,2''-Terpyridineplatinum (II) complex [listing 2 of 4 here]”, the IC50 is 2.15 µM in assay [1]; more than 25 µM in assay [2]; 2.05 µM in assay [3]; 0.71 µM in [4]; 11 µM in [5]; 3.5 µM in [6].
For the substance “4'-chloro-2,2':6,2''-Terpyridineplatinum (II) complex [listing 3 of 4 here]”, the IC50 in assay [2] worked out at 4.75 µM; in assay [3], 2.15 µM; in assay [5] it was 6.6 µM; in assay [6], 1.8 µM.
As to “4'-chloro-2,2':6,2''-Terpyridineplatinum (II) complex [listing 4 of 4 here]”, the Resistance factor in [7] is 0.3; in [8], 1 (2×) and 1.3; in [9], 1.4 and 0.6.
For “(2,2':6',2''-terpyridine)platinum (II) complex [listing 1 of 10 here]”, the IC50 amounted to 5.8 µM in [1]; 39 µM in assay [2]; 5 µM in [3]; 1.05 µM in [4]; 29.5 µM in assay [5].
As to “(2,2':6',2''-terpyridine)platinum (II) complex [listing 2 of 10 here]”, the IC50 in assay [1] is 14 µM; in assay [2], 21.5 µM; in assay [3], 15.5 µM; in assay [4], 5.4 µM; in assay [6], more than 100 µM.
As for “(2,2':6',2''-terpyridine)platinum (II) complex [listing 3 of 10 here]”, the IC50 in assay [1] was 18 µM; in assay [3] it was 17.5 µM; in [4], 5.7 µM; in assay [5], more than 100 µM; in [6], 24 µM.
Consider “(2,2':6',2''-terpyridine)platinum (II) complex [listing 4 of 10 here]”, for which the values for the IC50 in [1], in assay [3] and in assay [4] were more than 100 µM, more than 100 µM and 17.5 µM, respectively.
On to “(2,2':6',2''-terpyridine)platinum (II) complex [listing 5 of 10 here]”, for which the concentration for half-maximal inhibition (IC50) was 12.5 µM in assay [1]; 40 µM in assay [2]; 14 µM in assay [3]; 5 µM in [4]; 92 µM in [5]; 17 µM in assay [6].
For the substance “(2,2':6',2''-terpyridine)platinum (II) complex [listing 6 of 10 here]”, the IC50 stood at 7.5 µM in [1]; 16 µM in assay [2]; 6.1 µM in assay [3]; 3.95 µM in assay [4]; 21.5 µM in assay [5]; 13 µM in [6].
Consider “(2,2':6',2''-terpyridine)platinum (II) complex [listing 7 of 10 here]”, for which the IC50 in assay [1] is 2.1 µM; in assay [2], 5.8 µM; in assay [3] it was 2.1 µM; in assay [4], 0.85 µM; in assay [5] it was 6.7 µM; in assay [6], 9.2 µM.
“(2,2':6',2''-terpyridine)platinum (II) complex [listing 8 of 10 here]”: the IC50 was 8.9 µM in assay [1]; 27 µM in assay [2]; 7.2 µM in assay [3]; 1.5 µM in assay [4]; 25 µM in assay [5]; 13.5 µM in assay [6].
Regarding “(2,2':6',2''-terpyridine)platinum (II) complex [listing 9 of 10 here]”, the IC50 in assay [1] came out at 4.5 µM; in assay [2], 11.5 µM; in [3] it was 5.2 µM; in assay [4], 3.75 µM; in [5] it was 23.5 µM; in assay [6], 15 µM.
Take “(2,2':6',2''-terpyridine)platinum (II) complex [listing 10 of 10 here]”: the Resistance factor was 0.9 (3×) and 1 (2×) and 1.2 (3×) in [8]; 1.3 [middle of 6 runs] in [9].
Regarding CARBOPLATIN [listing 1 of 2 here], the IC50 in [1] is 14 µM; in [2] it was 35 µM; in [3] it was 6.2 µM; in [4], 6 µM; in assay [5], more than 100 µM; in [6], more than 100 µM.
Regarding CARBOPLATIN [listing 2 of 2 here], the Resistance factor was 1 in assay [7] and 2.3 in [8].
As to CISPLATIN [listing 1 of 2 here], the IC50 amounted to 1.2 µM in assay [1]; 0.53 µM in assay [2]; 0.4 µM in assay [3]; 0.5 µM in assay [4]; 8.8 µM in assay [5]; 2.25 µM in assay [6].
Consider CISPLATIN [listing 2 of 2 here], for which the Resistance factor in [7] is 1.2; in assay [8], 3; in assay [9], 16.6.
